ChEMBL document CHEMBL4689842, “EUbOPEN Chemogenomics Library wave 1” (2021)

Test system: Fibroblast
Test: Multiplex assay against human fibroblast
Format: toxicity, cell-based
Procedure, shortened: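 Cells stained live at seeding with Hoechst33342, BioTracker Green Microtubule Cytoskeleton Dye, MitoTracker Red and Annexin V Alexa Fluor 680 were imaged on a CQ1 microscope at 37°C and 5% CO2 after compound addition. Their classification by CellPathfinder machine-learning gating ran from Hoechst high-intensity objects versus normal cells, to healthy, pyknosed or fragmented nuclei among normal cells, to mitotic or apoptotic among pyknosed cells. Tubulin, mitochondrial-mass and membrane-permeability phenotypes are per cents of healthy-nucleus cells.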

[1] = 12 h, 1 µM, compound concentration 1 uM, replicate 1
[2] = 12 h, 1 µM, compound concentration 1 uM, replicate 2
[3] = 12 h, 10 µM, compound concentration 10 uM, replicate 1
[4] = 12 h, 10 µM, compound concentration 10 uM, replicate 2
[5] = 24 h, 1 µM, compound concentration 1 uM, replicate 1
[6] = 24 h, 1 µM, compound concentration 1 uM, replicate 2
[7] = 24 h, 10 µM, compound concentration 10 uM, replicate 1
[8] = 24 h, 10 µM, compound concentration 10 uM, replicate 2
[9] = 12 h, 0 µM, compound concentration 0 uM, replicate 1
[10] = 12 h, 0 µM, compound concentration 0 uM, replicate 2
[11] = 24 h, 0 µM, compound concentration 0 uM, replicate 1
[12] = 24 h, 0 µM, compound concentration 0 uM, replicate 2

## CCN1CCN(c2ccc(Nc3cc(N(C)C(=O)Nc4c(Cl)c(OC)cc(OC)c4Cl)ncn3)cc2)CC1 [INFIGRATINIB]
[1]
  Population Apoptotic (%): 55%
  Population Fragmented Nuclei (%): 28%
  Population Healthy Nuclei (%): 43%
  Population Hoechst High Intensity Objects (%): 24%
  Population Membrane Permeable-Phenotype (%): 2%
  Population Mitochondria Different-Phenotype (%): 12%
  Population Mitotic Cells (%): 44%
  Population Normal (%): 75%
  Population Pyknosed Nuclei (%): 27%
  Population Tubulin-Different-Phenotype (%): 23%
  Total Cell Count: 322
[2]
  Population Apoptotic (%): 77%
  Population Fragmented Nuclei (%): 63%
  Population Healthy Nuclei (%): 20%
  Population Hoechst High Intensity Objects (%): 38%
  Population Membrane Permeable-Phenotype (%): 18%
  Population Mitochondria Different-Phenotype (%): 27%
  Population Mitotic Cells (%): 22%
  Population Normal (%): 61%
  Population Pyknosed Nuclei (%): 16%
  Population Tubulin-Different-Phenotype (%): 45%
  Total Cell Count: 89
[3]
  Population Apoptotic (%): 61%
  Population Fragmented Nuclei (%): 31%
  Population Healthy Nuclei (%): 55%
  Population Hoechst High Intensity Objects (%): 13%
  Population Membrane Permeable-Phenotype (%): 5%
  Population Mitotic Cells (%): 38%
  Population Normal (%): 86%
  Population Tubulin-Different-Phenotype (%): 3%
  Total Cell Count: 195
[4]
  Population Apoptotic (%): 75%
  Population Fragmented Nuclei (%): 60%
  Population Healthy Nuclei (%): 26%
  Population Hoechst High Intensity Objects (%): 34%
  Population Membrane Permeable-Phenotype (%): 17%
  Population Mitochondria Different-Phenotype (%): 5%
  Population Mitotic Cells (%): 25%
  Population Normal (%): 65%
  Population Pyknosed Nuclei (%): 12%
  Population Tubulin-Different-Phenotype (%): 11%
  Total Cell Count: 98
[5]
  Population Apoptotic (%): 60%
  Population Fragmented Nuclei (%): 15%
  Population Healthy Nuclei (%): 44%
  Population Hoechst High Intensity Objects (%): 36%
  Population Membrane Permeable-Phenotype (%): 4%
  Population Mitochondria Different-Phenotype (%): 29%
  Population Mitotic Cells (%): 40%
  Population Normal (%): 63%
  Population Pyknosed Nuclei (%): 39%
  Population Tubulin-Different-Phenotype (%): 40%
  Total Cell Count: 259
[6]
  Population Apoptotic (%): 66%
  Population Fragmented Nuclei (%): 60%
  Population Healthy Nuclei (%): 27%
  Population Hoechst High Intensity Objects (%): 46%
  Population Membrane Permeable-Phenotype (%): 0%
  Population Mitochondria Different-Phenotype (%): 23%
  Population Mitotic Cells (%): 33%
  Population Normal (%): 53%
  Population Pyknosed Nuclei (%): 12%
  Population Tubulin-Different-Phenotype (%): 38%
  Total Cell Count: 90
[7]
  Population Apoptotic (%): 68%
  Population Fragmented Nuclei (%): 26%
  Population Healthy Nuclei (%): 61%
  Population Hoechst High Intensity Objects (%): 15%
  Population Mitochondria Different-Phenotype (%): 3%
  Population Mitotic Cells (%): 31%
  Population Normal (%): 84%
  Population Pyknosed Nuclei (%): 11%
  Population Tubulin-Different-Phenotype (%): 3%
  Total Cell Count: 191
[8]
  Population Apoptotic (%): 100%
  Population Fragmented Nuclei (%): 56%
  Population Healthy Nuclei (%): 32%
  Population Hoechst High Intensity Objects (%): 34%
  Population Membrane Permeable-Phenotype (%): 9%
  Population Mitochondria Different-Phenotype (%): 9%
  Population Mitotic Cells (%): 0%
  Population Normal (%): 65%
  Population Pyknosed Nuclei (%): 10%
  Population Tubulin-Different-Phenotype (%): 9%
  Total Cell Count: 99

## CCNc1cc(N[C@H]2CC[C@H](O)CC2)nc(Nc2ccc3c(ccn3Cc3ccccc3)c2)n1
[9]
  Population Apoptotic (%): 55%
  Population Fragmented Nuclei (%): 24%
  Population Healthy Nuclei (%): 52%
  Population Hoechst High Intensity Objects (%): 26%
  Population Membrane Permeable-Phenotype (%): 0%
  Population Mitotic Cells (%): 44%
  Population Normal (%): 73%
  Population Pyknosed Nuclei (%): 22%
  Population Tubulin-Different-Phenotype (%): 38%
  Total Cell Count: 280
[10]
  Population Apoptotic (%): 60%
  Population Fragmented Nuclei (%): 40%
  Population Healthy Nuclei (%): 48%
  Population Hoechst High Intensity Objects (%): 47%
  Population Membrane Permeable-Phenotype (%): 4%
  Population Mitochondria Different-Phenotype (%): 41%
  Population Mitotic Cells (%): 40%
  Population Normal (%): 52%
  Population Pyknosed Nuclei (%): 10%
  Population Tubulin-Different-Phenotype (%): 41%
  Total Cell Count: 94
[1]
  Population Apoptotic (%): 76%
  Population Fragmented Nuclei (%): 45%
  Population Healthy Nuclei (%): 47%
  Population Hoechst High Intensity Objects (%): 20%
  Population Membrane Permeable-Phenotype (%): 2%
  Population Mitochondria Different-Phenotype (%): 11%
  Population Mitotic Cells (%): 23%
  Population Normal (%): 79%
  Population Pyknosed Nuclei (%): 7%
  Population Tubulin-Different-Phenotype (%): 12%
  Total Cell Count: 286
[2]
  Population Apoptotic (%): 66%
  Population Fragmented Nuclei (%): 67%
  Population Healthy Nuclei (%): 29%
  Population Hoechst High Intensity Objects (%): 50%
  Population Membrane Permeable-Phenotype (%): 8%
  Population Mitochondria Different-Phenotype (%): 17%
  Population Mitotic Cells (%): 33%
  Population Normal (%): 49%
  Population Pyknosed Nuclei (%): 3%
  Population Tubulin-Different-Phenotype (%): 34%
  Total Cell Count: 160
[11]
  Population Apoptotic (%): 71%
  Population Fragmented Nuclei (%): 21%
  Population Healthy Nuclei (%): 45%
  Population Hoechst High Intensity Objects (%): 38%
  Population Mitochondria Different-Phenotype (%): 65%
  Population Mitotic Cells (%): 28%
  Population Normal (%): 61%
  Population Pyknosed Nuclei (%): 32%
  Population Tubulin-Different-Phenotype (%): 50%
  Total Cell Count: 257
[12]
  Population Apoptotic (%): 90%
  Population Fragmented Nuclei (%): 60%
  Population Healthy Nuclei (%): 21%
  Population Hoechst High Intensity Objects (%): 40%
  Population Membrane Permeable-Phenotype (%): 0%
  Population Mitochondria Different-Phenotype (%): 83%
  Population Mitotic Cells (%): 10%
  Population Normal (%): 59%
  Population Pyknosed Nuclei (%): 18%
  Population Tubulin-Different-Phenotype (%): 33%
  Total Cell Count: 92
[5]
  Population Apoptotic (%): 76%
  Population Fragmented Nuclei (%): 45%
  Population Healthy Nuclei (%): 44%
  Population Hoechst High Intensity Objects (%): 21%
  Population Membrane Permeable-Phenotype (%): 0%
  Population Mitochondria Different-Phenotype (%): 10%
  Population Mitotic Cells (%): 24%
  Population Normal (%): 78%
  Population Pyknosed Nuclei (%): 10%
  Population Tubulin-Different-Phenotype (%): 10%
  Total Cell Count: 313
[6]
  Population Apoptotic (%): 100%
  Population Fragmented Nuclei (%): 58%
  Population Healthy Nuclei (%): 40%
  Population Hoechst High Intensity Objects (%): 53%
  Population Membrane Permeable-Phenotype (%): 3%
  Population Mitochondria Different-Phenotype (%): 50%
  Population Mitotic Cells (%): 0%
  Population Normal (%): 46%
  Population Pyknosed Nuclei (%): 1%
  Population Tubulin-Different-Phenotype (%): 53%
  Total Cell Count: 152
